From ChEMBL document CHEMBL1146510, “New cytotoxic naphthopyrane derivatives from Adenaria floribunda” (2004) come the findings set out here.

Common to all, as to format: functional
One experiment relates to NCI-H460. Briefly: Cytotoxicity against human H460 cells. In short, it runs like this: (§1)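 Human cancer cell lines tested: MCF-7 (breast), H-460 (lung) and SF-268 (central nervous system). Cytotoxicity was run by a previously published cell-line screening method. The same three lines were used to follow activity through fractionation.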
A further experiment relates to SF-268. Put plainly: Cytotoxicity against human SF268 cells. In short, it runs like this:
as §1

The next experiment concerns MCF7. Put plainly: Cytotoxicity against human MCF7 cells. In short, it runs like this: as §1

Values after ≈ are worked out from the molar mass of the structure shown. Where only a bound is given, the exact number is not on record here.

As for `COc1c(CC=C(C)C)c(O)c2c(O)c3c(cc2c1CC=C(C)C)O[C@H](C)CC3=O` [ADENAFLORINE A], the 50% growth inhibitory concentration (GI50) with NCI-H460 turned out to be 0.16 µg/mL (≈ 0.39 µM); with SF-268, 0.13 µg/mL (≈ 0.317 µM); in the experiment with MCF7 it was 0.24 µg/mL (≈ 0.585 µM).

For `COc1c(CC=C(C)C)c(O)c2c(O)c3c(=O)cc(C)oc3cc2c1CC=C(C)C` [ADENAFLORINE B], the GI50 with NCI-H460 worked out at 2.9 µg/mL (≈ 7.1 µM); with SF-268, 3.9 µg/mL (≈ 9.55 µM); in the experiment on MCF7, 4.3 µg/mL (≈ 10.5 µM).

As for `CC(=O)c1c2c(c3cc(OCC=C(C)C)c(CC=C(C)C)c(O)c3c1O)C=CC(C)(C)O2` [ADENAFLORINE C], the GI50 in the experiment with NCI-H460 came to 1.1 µg/mL (≈ 2.52 µM); in the experiment with SF-268 it was 1.4 µg/mL (≈ 3.21 µM); in the experiment with MCF7 it was 1.2 µg/mL (≈ 2.75 µM).

As to `CC(=O)c1c(O)c(CC=C(C)C)c2cc(OCC=C(C)C)c3c(c2c1O)OC(C)(C)C=C3` [ADENAFLORINE D], the GI50 in the experiment with NCI-H460 is 9.3 µg/mL (≈ 21.3 µM); in the experiment with SF-268 it was > 10 µg/mL; with MCF7 it was > 10 µg/mL.
